Tests used:
Trypanosoma cruzi [1] = assay: Inhibitory concentration against Trypanosoma cruzi (epimastigotes); assay type: functional, organism-based
Procedure, shortened: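 Epimastigote growth inhibition; IC50 values are the means of three experiments.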

Trypanosoma cruzi [2] = assay: Maximum inhibitory activity against Trypanosoma cruzi (amastigotes); assay type: functional
Trypanosoma cruzi [3] = assay: Inhibitory concentration against Trypanosoma cruzi (amastigotes); assay type: functional, organism-based
Trypanosoma cruzi [4] = assay: Maximum inhibitory activity against Trypanosoma cruzi (amastigotes)

**Q.** How did the IC50 (Trypanosoma cruzi [1]) turn out when `CCCCCC(P(=O)(OCC)OCC)P(=O)(OCC)OCC` was run?
**A.** > 50 µM

**Q.** For `CCCC(P(=O)(OCC)OCC)P(=O)(OCC)OCC`, which Inhibition (Trypanosoma cruzi [2]) is on record?
**A.** 27%

**Q.** What about the IC50 (Trypanosoma cruzi [1]) of the same compound?
**A.** > 70 µM

**Q.** And the IC50 (Trypanosoma cruzi [3]; Trypanosoma cruzi)?
**A.** > 70 µM

**Q.** How did the IC50 (Trypanosoma cruzi [1]) turn out when `CCCCCCCC(P(=O)(OCC)OCC)P(=O)(OCC)OCC` was run?
**A.** > 50 µM

**Q.** How did the IC50 (Trypanosoma cruzi [1]) turn out when `CCCCCCCCC(O)(P(=O)(O)O)P(=O)(O)O` was run?
**A.** > 70 µM

**Q.** How did the IC50 (Trypanosoma cruzi [1]) turn out when `CCCCCCCCC(P(=O)(OCC)OCC)P(=O)(OCC)OCC` was run?
**A.** > 50 µM

**Q.** And the IC50 (Trypanosoma cruzi [3]; Trypanosoma cruzi)?
**A.** > 50 µM

**Q.** `CCCCCCC(P(=O)(OCC)OCC)P(=O)(OCC)OCC` was tested. Which IC50 (Trypanosoma cruzi [1]) did it give?
**A.** > 50 µM

**Q.** With `CCCCCCCCCC(P(=O)(O)O)P(=O)(O)O` as the compound, how does the IC50 (Trypanosoma cruzi [1]) read?
**A.** > 70 µM

**Q.** How did the IC50 (Trypanosoma cruzi [3]; Trypanosoma cruzi) turn out when `CCOP(=O)(OCC)C(CC)P(=O)(OCC)OCC` was run?
**A.** > 70 µM

**Q.** With `CCC(P(=O)(O)O)P(=O)(O)O` as the compound, how does the Inhibition (Trypanosoma cruzi [2]) read?
**A.** 21%

**Q.** What about the IC50 (Trypanosoma cruzi [1]) of the same compound?
**A.** > 100 µM

**Q.** What about the IC50 (Trypanosoma cruzi [3]; Trypanosoma cruzi) of the same compound?
**A.** > 100 µM

**Q.** `CCCCCCCCC(P(=O)(O)O)P(=O)(O)O` was tested. Which IC50 (Trypanosoma cruzi [1]) did it give?
**A.** > 70 µM

**Q.** With `CCCC(P(=O)(O)O)P(=O)(O)O` as the compound, how does the Inhibition (Trypanosoma cruzi [2]) read?
**A.** 28%

**Q.** And the IC50 (Trypanosoma cruzi [1])?
**A.** > 100 µM

**Q.** What about the IC50 (Trypanosoma cruzi [3]; Trypanosoma cruzi) of the same compound?
**A.** > 90 µM

**Q.** With `CCCCC(P(=O)(OCC)OCC)P(=O)(OCC)OCC` as the compound, how does the IC50 (Trypanosoma cruzi [1]) read?
**A.** > 70 µM

**Q.** What about the IC50 (Trypanosoma cruzi [3]; Trypanosoma cruzi) of the same compound?
**A.** > 50 µM

**Q.** With `CCCCCCCCCC(P(=O)(OCC)OCC)P(=O)(OCC)OCC` as the compound, how does the IC50 (Trypanosoma cruzi [1]) read?
**A.** > 50 µM

**Q.** For `CCCCCC(P(=O)(O)O)P(=O)(O)O`, which IC50 (Trypanosoma cruzi [1]) is on record?
**A.** > 70 µM

**Q.** `CCCCCCCC(O)(P(=O)(O)O)P(=O)(O)O` was tested. Which Inhibition (Trypanosoma cruzi [4]) did it give?
**A.** 41%

**Q.** What about the IC50 (Trypanosoma cruzi [1]) of the same compound?
**A.** > 70 µM

**Q.** What about the IC50 (Trypanosoma cruzi [3]; Trypanosoma cruzi) of the same compound?
**A.** > 70 µM

**Q.** With `CCCCCC(O)(P(=O)(O)O)P(=O)(O)O` as the compound, how does the Inhibition (Trypanosoma cruzi [4]) read?
**A.** 34%

**Q.** What about the IC50 (Trypanosoma cruzi [1]) of the same compound?
**A.** > 70 µM

**Q.** What about the IC50 (Trypanosoma cruzi [3]; Trypanosoma cruzi) of the same compound?
**A.** > 70 µM

**Q.** For `CCCCCCC(P(=O)(O)O)P(=O)(O)O`, which Inhibition (Trypanosoma cruzi [2]) is on record?
**A.** 47%

**Q.** And the IC50 (Trypanosoma cruzi [1])?
**A.** > 70 µM

**Q.** And the IC50 (Trypanosoma cruzi [3]; Trypanosoma cruzi)?
**A.** > 70 µM

**Q.** `CCCCC(P(=O)(O)O)P(=O)(O)O` was tested. Which IC50 (Trypanosoma cruzi [1]) did it give?
**A.** > 70 µM

**Q.** And the IC50 (Trypanosoma cruzi [3]; Trypanosoma cruzi)?
**A.** > 70 µM

**Q.** For `CCCCCCCC(P(=O)(O)O)P(=O)(O)O`, which Inhibition (Trypanosoma cruzi [2]) is on record?
**A.** 49%

**Q.** And the IC50 (Trypanosoma cruzi [1])?
**A.** > 70 µM

**Q.** What about the IC50 (Trypanosoma cruzi [3]; Trypanosoma cruzi) of the same compound?
**A.** > 70 µM

**Q.** For `CCCC(O)(P(=O)(O)O)P(=O)(O)O`, which IC50 (Trypanosoma cruzi [1]) is on record?
**A.** > 70 µM

**Q.** Which IC50 (Trypanosoma cruzi [1]) does the source give for `CCCCCCCCCC(O)(P(=O)(O)O)P(=O)(O)O` here?
**A.** > 70 µM

**Q.** Which IC50 (Trypanosoma cruzi [3]) does the source give for `CCCCCCC(O)(P(=O)(O)O)P(=O)(O)O` here?
**A.** 18.1 µM

**Q.** Which results are given for `CCCCCCCCCCCCCC(O)(P(=O)(O)O)P(=O)(O)O`?
**A.** Inhibition (Trypanosoma cruzi [2]): 10%; IC50 (Trypanosoma cruzi [3]; Trypanosoma cruzi): > 70 µM
